Results reported in ChEMBL document CHEMBL4842338, “System-oriented optimization of multi-target 2,6-diaminopurine derivatives: Easily accessible broad-spectrum antivirals active against flaviviruses, influenza virus and SARS-CoV-2” (Eur J Med Chem, 2021).
Calls of active or inactive are those of the source. The rule behind the calls is not given here.

Legend:
[1] = test system: A549; assay: Cytotoxicity against human A549 cells assessed as reduction in cell viability measured after 24 hrs by MTT assay; type: cell-based; settings: a549, 24 h
[2] = test system: Influenza A virus; assay: Antiviral activity against Influenza A Puerto Rico/8/34/H1N1 infected in human A549 cells assessed as reduction in viral protein expression at 20 uM treated for 2 to 6 hrs post infection and measured following infection of MDCK cells with supernatant for 24 hrs by time-of-addition assay; type: functional, organism-based; settings: A/Puerto Rico/8/1934(H1N1), time 2-6 hrs
[3] = test system: Zika virus; assay: Antiviral activity against Zika virus H/PF/2013 infected in pre-seeded Huh-7 cells assessed as inhibition of viral replication incubated for 72 hrs by immunodetection based direct yield reduction assay; type: functional, organism-based; settings: H/PF/2013, Huh-7, 72 h
In short: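 Direct yield reduction in Huh7 cells (7000/well), infected with 50 TCID₅₀ of DENV or ZIKV, or 25 TCID₅₀ of WNV. Adsorption 1 h at 37 °C, then virus removed and serial compound dilutions added. Incubated 72 h (DENV, ZIKV) or 48 h (WNV). Viral antigen immunodetected on the monolayer. IC₅₀ by non-linear regression, mean of three experiments. SI = CC₅₀ (Huh7, CellTiter-Glo luminescence)/IC₅₀.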

[4] = test system: Zika virus; assay: Antiviral activity against Zika virus H/PF/2013 infected in pre-seeded Huh-7 cells assessed as inhibition of viral replication incubated for 72 hrs by immunodetection based plaque reduction assay; type: functional, organism-based; settings: H/PF/2013, Huh-7, 72 h
[5] = test system: West Nile virus; assay: Antiviral activity against West Nile virus lineage 1 (Italy/2009) infected in pre-seeded Huh-7 cells assessed as inhibition of viral replication incubated for 48 hrs by immunodetection based direct yield reduction assay; type: functional, organism-based; settings: huh-7
[6] = Antioxidant activity assessed as inhibition of ABTS radical scavenging activity at 10 uM to 1 mM measured after 10 mins; type: functional
In short: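 ABTS radical solution diluted in ethanol (1:100) to A734 0.70; 3.0 mL mixed with 30 μL sample in DMSO at 10 μM–1 mM; A734 read after exactly 10 min; ascorbic acid reference; % scavenging = (A0−As)/A0×100.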

[7] = test system: MDCK; assay: Cytotoxicity against MDCK cells assessed as reduction in cell viability measured after 24 hrs by MTT assay; type: cell-based, Canis lupus familiaris; settings: dog, mdck, 24 h
[8] = test system: Influenza A virus; assay: Antiviral activity against Influenza A Puerto Rico/8/34/H1N1 infected in human A549 cells assessed as reduction in viral protein expression at 20 uM treated for 24 hrs pdp viral adsorption followed by staining with anti-Flu antibody observed at 24 hrs post infection by In-cell western assay; type: functional, organism-based; settings: A/Puerto Rico/8/1934(H1N1)
[9] = test system: Influenza A virus; assay: Antiviral activity against Influenza A/California/04/2009H1N1 infected in human A549 cells assessed as reduction in viral protein expression at 20 uM pretreated for 2 hrs followed by staining with anti-Flu antibody observed at 24 hrs post infection by In-cell western assay; type: functional, organism-based
[10] = test system: Influenza A virus; assay: Antiviral activity against Influenza A/California/04/2009H1N1 infected in human A549 cells assessed as reduction in viral protein expression at 20 uM treated for 24 hr pdp viral adsorption followed by staining with anti-Flu antibody observed at 24 hrs post infection by In-cell western assay; type: functional, organism-based
[11] = test system: Influenza A virus; assay: Antiviral activity against Influenza A virus (A/parrot/Ulster/73(H7N1)) infected in human A549 cells assessed as reduction in viral protein expression at 20 uM pretreated for 2 hrs followed by staining with anti-Flu antibody observed at 24 hrs post infection by In-cell western assay; type: functional, organism-based
[12] = test system: Influenza A virus; assay: Antiviral activity against Influenza A virus (A/parrot/Ulster/73(H7N1)) infected in human A549 cells assessed as reduction in viral protein expression at 20 uM treated for 2 to 6 hrs post infection and measured following infection of MDCK cells with supernatant for 24 hrs by time-of-addition assay; type: functional, organism-based; settings: time 2-6 hrs
[13] = Toxicity in human A549 cells assessed as effect on host cell membrane; type: cell-based
[14] = Cytotoxicity against human Huh-7 cells infected with SARS-COV-2 assessed as reduction in cell viability by celltiter-glo luminescent cell viability assay; type: cell-based; settings: Huh-7 cells infected with SARS-COV-2
In short: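 Compound-exposed cells assessed by CellTiter-Glo luminescence versus DMSO control; CC50 from dose-response.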

[15] = Selectivity index, ratio of CC50 for human Huh-7 cells infected with SARS-COV-2 to IC50 for SARS-COV 2 infected in human Huh-7; type: toxicity; settings: read-out: Selectivity Index
[16] = Selectivity index, ratio of CC50 for African green monkey Vero E6 cells infected with SARS-COV-2 to IC50 for SARS-COV 2 infected in monkey Vero E6 cells; type: toxicity, cell-based, Vero C1008; settings: read-out: Selectivity Index
[17] = Selectivity index, ratio of CC50 for human Calu-3 cells infected with SARS-COV-2 to IC50 for SARS-COV 2 infected in human Calu-3 cells; type: toxicity, cell-based; settings: read-out: Selectivity Index
[18] = test system: SARS-CoV-2; assay: Antiviral activity against SARS-COV 2 infected in human Calu-3 cells assessed as inhibition of viral replication at MOI of 0.01 followed by removal of test compound after cell virus adsorption incubated for 72 hrs by ENTRY-DYRA method; type: functional, organism-based; settings: Severe acute respiratory syndrome coronavirus 2, Calu-3, 72 h
[19] = test system: SARS-CoV-2; assay: Antiviral activity against SARS-COV 2 infected in quadruplicate Vero E6 cells with DYRA supernatant assessed as reduction in viral replication at 20 uM; type: functional; settings: Severe acute respiratory syndrome coronavirus 2, Vero C1008
[20] = test system: SARS-CoV-2; assay: Antiviral activity against SARS-COV 2 infected in quadruplicate Vero E6 cells with DYRA supernatant assessed as reduction in viral replication at 0.8 uM; type: functional; settings: Severe acute respiratory syndrome coronavirus 2, Vero C1008
[21] = biological target: Src (Proto-oncogene tyrosine-protein kinase Src) (Homo sapiens, UniProt P12931); assay: Inhibition of human recombinant N terminal His6 tagged full length Src assessed as residual activity at 5 uM using KVEKIGEGTYGVVYK as a substrate in the presence of NP-40 incubated for 10 mins by scintillation counting analysis relative to control; settings: probe KVEKIGEGTYGVVYK, read-out: Activity
Chain of Src (Proto-oncogene tyrosine-protein kinase Src) (P12931 2-536 limits assumed): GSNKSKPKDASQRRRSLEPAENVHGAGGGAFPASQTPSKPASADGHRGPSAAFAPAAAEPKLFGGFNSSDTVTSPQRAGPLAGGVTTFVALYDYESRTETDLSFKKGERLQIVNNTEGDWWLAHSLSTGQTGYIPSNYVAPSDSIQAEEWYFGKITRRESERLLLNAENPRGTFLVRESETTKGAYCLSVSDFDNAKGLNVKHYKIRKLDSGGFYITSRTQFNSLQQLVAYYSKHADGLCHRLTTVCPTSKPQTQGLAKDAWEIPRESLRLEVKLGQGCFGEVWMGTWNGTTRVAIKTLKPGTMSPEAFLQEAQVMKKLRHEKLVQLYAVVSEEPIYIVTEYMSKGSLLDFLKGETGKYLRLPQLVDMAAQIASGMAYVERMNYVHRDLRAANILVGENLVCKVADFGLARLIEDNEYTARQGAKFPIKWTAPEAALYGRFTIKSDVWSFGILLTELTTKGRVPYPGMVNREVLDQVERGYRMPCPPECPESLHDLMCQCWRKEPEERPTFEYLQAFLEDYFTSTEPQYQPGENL
In short: (§1)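 Compounds at fixed 5 μM; 10–50 ng kinase, substrate and NP-40/BSA per supplementary table, 10 μL at 30 °C for 10 min in low-binding tubes. Reactions spotted on filter, dried, scintillation counted. Mean ± SD of two independent experiments.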

[22] = biological target: Abl (Tyrosine-protein kinase ABL1) (Homo sapiens, UniProt P00519); assay: Inhibition of human recombinant N terminal His6 tagged Abl (27 to end residue) assessed as residual activity at 5 uM using KKGEAIYAADFA-NH2 as a substrate in the presence of NP-40 incubated for 10 mins by scintillation counting analysis relative to control; settings: probe KKGEAIYAADFA-NH2, read-out: Activity; in short: as §1
Chain of Abl (Tyrosine-protein kinase ABL1) (P00519 whole entry, canonical isoform): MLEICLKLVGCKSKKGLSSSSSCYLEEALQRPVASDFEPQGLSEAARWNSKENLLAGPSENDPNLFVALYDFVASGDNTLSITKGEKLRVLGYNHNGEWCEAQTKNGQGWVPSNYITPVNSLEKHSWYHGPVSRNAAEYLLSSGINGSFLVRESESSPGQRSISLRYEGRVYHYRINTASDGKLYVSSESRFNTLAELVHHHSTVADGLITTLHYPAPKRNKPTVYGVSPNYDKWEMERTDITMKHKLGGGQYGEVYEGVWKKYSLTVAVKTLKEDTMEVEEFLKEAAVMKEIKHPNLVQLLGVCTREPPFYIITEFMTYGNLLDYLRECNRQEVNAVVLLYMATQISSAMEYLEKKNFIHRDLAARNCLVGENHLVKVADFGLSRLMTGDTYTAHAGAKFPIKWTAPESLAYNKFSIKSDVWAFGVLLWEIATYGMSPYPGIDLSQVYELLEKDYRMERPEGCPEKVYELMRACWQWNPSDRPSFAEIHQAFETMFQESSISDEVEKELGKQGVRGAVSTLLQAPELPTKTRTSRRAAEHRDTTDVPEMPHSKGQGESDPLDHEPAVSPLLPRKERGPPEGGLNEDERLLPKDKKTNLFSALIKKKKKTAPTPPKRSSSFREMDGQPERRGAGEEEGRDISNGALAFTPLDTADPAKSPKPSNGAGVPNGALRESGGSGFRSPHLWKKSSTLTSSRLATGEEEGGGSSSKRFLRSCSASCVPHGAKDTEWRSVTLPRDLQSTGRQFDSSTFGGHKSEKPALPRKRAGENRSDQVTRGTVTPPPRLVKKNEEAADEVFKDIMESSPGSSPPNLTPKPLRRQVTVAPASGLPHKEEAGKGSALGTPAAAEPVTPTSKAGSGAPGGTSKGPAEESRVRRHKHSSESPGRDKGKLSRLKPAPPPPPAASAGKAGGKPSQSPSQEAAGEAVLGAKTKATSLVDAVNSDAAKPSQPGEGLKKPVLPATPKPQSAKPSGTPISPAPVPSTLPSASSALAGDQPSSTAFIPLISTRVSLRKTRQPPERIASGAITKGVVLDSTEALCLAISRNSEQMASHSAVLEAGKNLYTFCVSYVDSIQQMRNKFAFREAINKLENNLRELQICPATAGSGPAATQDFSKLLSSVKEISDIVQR

[23] = biological target: PIK3CA (Phosphatidylinositol 4,5-bisphosphate 3-kinase catalytic subunit alpha isoform) (Homo sapiens, UniProt P42336); assay: Inhibition of human full length PIK3CA assessed as residual activity at 5 uM using PI:PS (1:3) as a substrate incubated for 10 mins by scintillation counting analysis relative to control; settings: full length PIK3CA enzyme, probe PI:PS (1:3), read-out: Activity
Chain of PIK3CA (Phosphatidylinositol 4,5-bisphosphate 3-kinase catalytic subunit alpha isoform) (P42336 whole entry, canonical isoform): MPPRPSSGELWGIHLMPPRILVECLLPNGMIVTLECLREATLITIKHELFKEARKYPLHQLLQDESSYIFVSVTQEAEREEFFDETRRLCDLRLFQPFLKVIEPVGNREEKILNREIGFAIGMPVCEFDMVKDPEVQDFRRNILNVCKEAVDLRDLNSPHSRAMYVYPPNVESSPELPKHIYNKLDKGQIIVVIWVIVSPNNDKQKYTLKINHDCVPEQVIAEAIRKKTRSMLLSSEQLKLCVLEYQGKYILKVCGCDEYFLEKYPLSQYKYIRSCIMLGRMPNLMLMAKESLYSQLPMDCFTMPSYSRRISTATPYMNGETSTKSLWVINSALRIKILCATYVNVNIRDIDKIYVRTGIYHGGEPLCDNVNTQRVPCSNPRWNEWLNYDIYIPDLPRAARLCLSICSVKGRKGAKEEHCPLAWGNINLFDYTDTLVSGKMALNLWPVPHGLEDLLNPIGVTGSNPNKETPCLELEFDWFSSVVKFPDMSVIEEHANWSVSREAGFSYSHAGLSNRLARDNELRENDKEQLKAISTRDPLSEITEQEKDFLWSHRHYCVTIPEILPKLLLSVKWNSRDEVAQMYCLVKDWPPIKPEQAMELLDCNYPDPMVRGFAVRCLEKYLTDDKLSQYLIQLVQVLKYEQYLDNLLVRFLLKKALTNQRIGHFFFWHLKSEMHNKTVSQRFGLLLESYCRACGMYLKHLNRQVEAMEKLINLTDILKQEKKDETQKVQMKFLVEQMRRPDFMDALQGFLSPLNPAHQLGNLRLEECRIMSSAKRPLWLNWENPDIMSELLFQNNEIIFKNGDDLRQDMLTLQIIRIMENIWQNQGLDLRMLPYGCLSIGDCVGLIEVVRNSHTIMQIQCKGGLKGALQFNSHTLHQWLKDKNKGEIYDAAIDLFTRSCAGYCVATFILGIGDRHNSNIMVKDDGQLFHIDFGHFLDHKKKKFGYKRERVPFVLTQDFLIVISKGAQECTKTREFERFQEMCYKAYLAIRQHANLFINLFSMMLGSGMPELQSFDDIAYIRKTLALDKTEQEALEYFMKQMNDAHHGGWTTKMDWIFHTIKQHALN
In short: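 Radiometric kinase reaction with 10–50 ng enzyme and compound fixed at 5 μM, 10 μL at 30 °C for 10 min. Reactions spotted on filter and counted by scintillation. Residual activity is the mean ± SD of two independent experiments.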

Compound: FC(F)(F)c1cccc(Nc2nc(NCCOc3ccccc3)nc3[nH]cnc23)c1
- CC50 [1]: 106 µM
- Activity [2]: Active
- IC50 [3]: 0.8 µM
- IC50 [4]: 0.5 µM
- IC50 [5]: Not Active
- Activity [6]: Active
- CC50 [7]: 77 µM
- Activity [8]: Active
- Activity [9]: Active
- Activity [10]: Active
- Activity [11]: Active
- Activity [12]: Active
- Activity [13]: Toxic
- CC50 [14]: 200 µM
- selectivity ratio [15]: 74
- selectivity ratio [16]: 4
- selectivity ratio [17]: 240
- IC50 [18]: 1.9 µM
- inhibition at 20 µM [19]: 91.9%
- inhibition at 0.8 µM [20]: 83.5%
- activity at 10 min, 5 µM [21]: 47%
- activity at 10 min, 5 µM [22]: 70%
- activity at 10 min, 5 µM [23]: 66%
